Columns and labels:
Mus musculus [1] = experiment: Compound was tested for antidepressant activity against reserpine induced ptosis in mice after intraperitoneal administration.; value ranges from 14-18; format: functional; settings: ip
Method in brief: (§1)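 Female CD1 mice (18-22 g) received the drug in distilled water/gum tragacanth ip at multiple doses (7-20 mice/dose), given together with reserpine (2 mg/kg iv). One hour later, palpebral ptosis (half or more of the lid closed) was scored all-or-none. Screening dose was at most 50% of the seizure threshold dose.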

Mus musculus [2] = experiment: Serotonergic activity was determined by measuring the potentiation of 5-hydroxytryptophan in mice upon ip administration; format: functional
Method in brief: (§2)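 Drug was injected ip in distilled water/gum tragacanth to female CD1 mice (18-22 g) at multiple doses (7-20 mice/dose), 30 min before a threshold dose of L-5-HTP (200 mg/kg ip). Mice were held singly in small cages, and tremor was scored all-or-none over the 20 min after L-5-HTP.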

Mus musculus [3] = experiment: Ability to modify turning behavior of mice after intraperitoneal administration; format: functional; settings: ip, read-out: MED
Method in brief: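 Female CD1 mice (25-30 g) were lesioned by stereotaxic injection of 6-OHDA (10 μg in 1 μL saline with 1 mg/mL ascorbic acid) into the right striatum under pentobarbitone (60 mg/kg ip). Seven days later, drug in distilled water/gum tragacanth was given ip at multiple doses (7-20 mice/dose). Ipsilateral turns were counted for 2 min starting 30 min post-dose.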

[4] = (§3) Acute toxicity in mice after intraperitoneal administration.; settings: mouse, in vivo, ip, LD50
Mus musculus [5] = experiment: Compound was tested for antidepressant activity against reserpine induced ptosis in mice after intraperitoneal administration; 50% activity at this maximal tested dose; format: functional; settings: ip; method in brief: as §1
Mus musculus [6] = experiment: Antidepressant activity against reserpine induced ptosis in mice after intraperitoneal administration.; format: functional; settings: ip; method in brief: as §1
[7] = Compound was tested for acute toxicity in mice after intraperitoneal administration; format: organism-based; settings: mouse, in vivo, ip
Method in brief: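 Female CD1 mice in groups of 5-10 received drug or vehicle (distilled water with gum tragacanth) ip. LD50 was derived graphically.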

Mus musculus [8] = experiment: Compound was tested for antidepressant activity against reserpine induced ptosis in mice after intraperitoneal administration.; value ranges from 16-20; format: functional; settings: ip; method in brief: as §1
Mus musculus [9] = experiment: Serotonergic activity by measuring the potentiation of 5-hydroxy tryptophan in mice upon ip administration; value ranges from 17-20; format: functional; method in brief: as §2
Mus musculus [10] = experiment: Compound was tested for antidepressant activity against reserpine induced ptosis in mice after intraperitoneal administration.; value ranges from 1.9-10.7; format: functional; settings: ip; method in brief: as §1
Mus musculus [11] = experiment: Serotonergic activity by measuring the potentiation of 5-hydroxy tryptophan in mice upon ip administration; value ranges from 1.9-11.7.; format: functional; method in brief: as §2
Mus musculus [12] = experiment: Compound was tested for antidepressant activity against reserpine induced ptosis in mice after intraperitoneal administration.; value ranges from 5-9; format: functional; settings: ip; method in brief: as §1
Mus musculus [13] = experiment: Compound was tested for antidepressant activity against reserpine induced ptosis in mice after intraperitoneal administration.; value ranges from 31-38; format: functional; settings: ip; method in brief: as §1
Mus musculus [14] = experiment: Serotonergic activity by measuring the potentiation of 5-hydroxy tryptophan in mice upon ip administration; value ranges from 19-31; format: functional; method in brief: as §2
Mus musculus [15] = experiment: Compound was tested for antidepressant activity against reserpine induced ptosis in mice after intraperitoneal administration.; value ranges from 4-7; format: functional; settings: ip; method in brief: as §1
Mus musculus [16] = experiment: as §3; settings: in vivo, ip
Mus musculus [17] = experiment: Serotonergic activity by measuring the potentiation of 5-hydroxy tryptophan in mice upon ip administration; value ranges from 1.4-2.1; format: functional; method in brief: as §2
Mus musculus [18] = experiment: Compound was tested for antidepressant activity against reserpine induced ptosis in mice after intraperitoneal administration.; value ranges from 9-12; format: functional; settings: ip; method in brief: as §1
Mus musculus [19] = experiment: Compound was tested for antidepressant activity against reserpine induced ptosis in mice after intraperitoneal administration.; value ranges from 4.0-5.7; format: functional; settings: ip; method in brief: as §1
Mus musculus [20] = experiment: Serotonergic activity by measuring the potentiation of 5-hydroxy tryptophan in mice upon ip administration; value ranges from 3.8-4.9; format: functional; method in brief: as §2

Structure (SMILES) | ED50 (Mus musculus [2]) [mg/kg] | minimal effective dose (Mus musculus [3]) [mg/kg] | LD50 [4] [mg/kg] | ED50 (Mus musculus [6]) [mg/kg] | also measured
Cc1cc(-c2ccccc2)nnc1NCCN | > 30 | 0.5 | 300 |  | ED50 (Mus musculus [1]): 16 mg/kg
Cc1cccc(-c2cc(C)c(NCCN3CCOCC3)nn2)c1 | > 10 | > 2 | 23 |  | ED50 (Mus musculus [5]): 10 mg/kg
Br.Br.Cc1cc(-c2ccc(O)cc2)nnc1NCCN1CCOCC1 [MOXIRAPRINE DIBROMIDE] | > 100 | 0.1 | > 300 | > 40 | 
Cc1cc(-c2ccccc2)nnc1NCCCN1CCOCC1 | > 25 | 2 |  | > 30 | LD50 [7]: 66 mg/kg
Br.Br.Cc1cc(-c2ccccc2O)nnc1NCCN1CCOCC1 |  | 0.1 | > 200 |  | ED50 (Mus musculus [8]): 16 mg/kg; ED50 (Mus musculus [9]): 17 mg/kg
Cc1cc(-c2ccc(N)cc2)nnc1NCCN1CCOCC1 |  | > 2 | 15 | > 5 | 
COc1ccc(-c2cc(C)c(NCCN3CCOCC3)nn2)cc1 | > 5 | > 2 | 19 | > 5 | 
CCCN(CCC)CCNc1nnc(-c2ccccc2)cc1C | > 30 | 2 | 76 | > 30 | 
CCOC(=O)c1cc(-c2ccccc2)nnc1NCCN1CCOCC1 |  | 0.5 | 180 | > 50 | 
Br.Br.Cc1cc(-c2cccc(O)c2)nnc1NCCN1CCOCC1 | > 30 | 10 | > 200 | > 50 | 
c1ccc(Cc2cc(-c3ccccc3)nnc2NCCN2CCOCC2)cc1 | > 50 | 2 | 131 | > 50 | 
Cc1cc(-c2ccc(F)cc2)nnc1NCCN1CCOCC1 |  | 2 | 45 |  | ED50 (Mus musculus [10]): 4.5 mg/kg; ED50 (Mus musculus [11]): 4.7 mg/kg
Cc1cc(-c2ccccc2Cl)nnc1NCCN1CCOCC1 |  | 1 | 7 | > 5 | 
COc1cccc(-c2cc(C)c(NCCN3CCOCC3)nn2)c1 | > 5 | 0.5 | 18 |  | ED50 (Mus musculus [12]): 6 mg/kg
Cc1cc(-c2ccccc2)nnc1NC(C)CN (configuration not stated) | > 30 | 2 | > 200 |  | ED50 (Mus musculus [13]): 34 mg/kg
Cc1cc(-c2ccccc2)nnc1NCCN1CCCC1 |  |  | 70 | > 30 | 
Cc1cc(-c2ccc([N+](=O)[O-])cc2)nnc1NCCN1CCOCC1 |  |  | 35 |  | 
Cc1cc(-c2cccc3ccccc23)nnc1NCCN1CCOCC1 | > 2.5 | 0.01 | 7 | > 2.5 | 
Cc1ccc(-c2cc(C)c(NCCN3CCOCC3)nn2)cc1 | > 15 | 0.5 | 51 | > 15 | 
Clc1ccc(Cc2cc(-c3ccccc3)nnc2NCCN2CCOCC2)cc1 | > 30 | 10 | 180 | > 30 | 
c1ccc(-c2cc(Cc3ccc4ccccc4c3)c(NCCN3CCOCC3)nn2)cc1 | > 100 | 2 | 275 | > 50 | 
Cc1cc(-c2ccccc2)nnc1NCCN1CCOCC1.Cl |  |  |  |  | ED50 (Mus musculus [14]): 24 mg/kg; ED50 (Mus musculus [15]): 5 mg/kg; LD50 (Mus musculus [16]): 63 mg/kg
Cc1cc(-c2ccsc2)nnc1NCCN1CCOCC1 |  | > 10 | 72 |  | ED50 (Mus musculus [17]): 1.7 mg/kg; ED50 (Mus musculus [18]): 10 mg/kg
Cc1cc(-c2cccs2)nnc1NCCN1CCOCC1 |  | > 10 | 59 |  | ED50 (Mus musculus [19]): 4.8 mg/kg; ED50 (Mus musculus [20]): 4.2 mg/kg
